Activity calls are given as the source filed them. The rule behind the calls is not given here.
Experiments:
NCI-H1299 [1] = assay: Induction of ROS generation in human NCI-H1299 cells at 100 uM after 5 hrs by DCF-DA staining-based assay; assay type: functional
In short: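 Single-point screen at 100 µM in duplicate, 5 h incubation in H1299 cells. ROS detected by DCF-DA fluorescence, reported as fold over non-treated control (Fi/Fo).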

NCI-H1299 [2] = assay: Cytotoxicity against human NCI-H1299 cells assessed as reduction in cell viability after 48 hrs by MTT assay; assay type: functional, cell-based; conditions: for IC50: NCI-H1299, 48 h
In short: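 H1299 non-small cell lung carcinoma cells incubated with compound for 48 h. Viability by MTT relative to non-treated control (Vi/Vo). IC50 taken from dose–response.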

NCI-H1299 [3] = assay: Cytotoxicity against human NCI-H1299 cells assessed as reduction in cell viability at 100 uM after 48 hrs by MTT assay; assay type: functional, cell-based
In short: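 H1299 cells treated at 100 µM for 48 h in duplicate. MTT viability expressed as treated versus non-treated control (Vi/Vo).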

NCI-H1299 [4] = assay: Induction of ROS generation in human NCI-H1299 cells at <= 100 uM after 5 hrs by DCF-DA staining-based assay; assay type: functional
NCI-H1299 [5] = assay: Induction of ROS generation in human NCI-H1299 cells after 5 hrs by DCF-DA staining-based assay; assay type: functional, cell-based
In short: (§1)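 H1299 cells incubated 5 h with increasing compound concentrations (0–100 µM). ROS read with the cell-permeable probe DCF-DA. Fluorescence of treated cells (Fi) ratioed to non-treated control (Fo).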

[6] = target: Endoplasmic reticulum chaperone BiP (Homo sapiens) (UniProt P11021); assay: Induction of glucose-regulated protein 78 in HEK293 cells at 200 uM after 6 hrs by Western blotting method; assay type: cell-based
In short: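 GRP78 (BiP) induction, an ER stress marker, assessed by Western blot of HEK293 lysates after treatment at 200 µM.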

NCI-H1299 [7] = assay: Cytotoxicity against human NCI-H1299 cells assessed as viability at 500 uM after 48 hrs by MTT assay; assay type: functional; conditions: NCI-H1299, 48 h, read-out: Activity
In short: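 H1299 non-small cell lung carcinoma cells incubated with compound for 48 h; viability read by MTT assay and expressed as treated (Vi) relative to non-treated control (Vo).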

[8] = target: T1, AMP-activated protein kinase, AMPK (Homo sapiens) (UniProt P54646+O43741+P54619+Q9UGJ0+Q9Y478+Q13131+Q9UGI9); assay: Activation of AMPK in HEK293 cells assessed as AMPK phosphorylation after 16 hrs by Western blotting method; assay type: cell-based
In short: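 HEK293 cells treated with increasing concentrations of compound for 16 h; cell lysates analysed by Western blot with antibodies to phosphorylated AMPK (also p53).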

NCI-H1299 [9] = assay: Induction of ROS generation in human NCI-H1299 cells at […] after 5 hrs by DCF-DA staining-based assay
NCI-H1299 [10] = assay: Induction of ROS generation in human NCI-H1299 cells at <= 50 uM after 5 hrs by DCF-DA staining-based assay; assay type: functional; in short: as §1
[11] = target: T1, AMP-activated protein kinase, AMPK (Homo sapiens); assay: Activation of AMPK in HEK293 cells assessed as p53 stabilization at 0.03 to 0.1 mM after 16 hrs by Western blotting method; assay type: cell-based

Sequence of Endoplasmic reticulum chaperone BiP (Homo sapiens) (P11021 whole entry): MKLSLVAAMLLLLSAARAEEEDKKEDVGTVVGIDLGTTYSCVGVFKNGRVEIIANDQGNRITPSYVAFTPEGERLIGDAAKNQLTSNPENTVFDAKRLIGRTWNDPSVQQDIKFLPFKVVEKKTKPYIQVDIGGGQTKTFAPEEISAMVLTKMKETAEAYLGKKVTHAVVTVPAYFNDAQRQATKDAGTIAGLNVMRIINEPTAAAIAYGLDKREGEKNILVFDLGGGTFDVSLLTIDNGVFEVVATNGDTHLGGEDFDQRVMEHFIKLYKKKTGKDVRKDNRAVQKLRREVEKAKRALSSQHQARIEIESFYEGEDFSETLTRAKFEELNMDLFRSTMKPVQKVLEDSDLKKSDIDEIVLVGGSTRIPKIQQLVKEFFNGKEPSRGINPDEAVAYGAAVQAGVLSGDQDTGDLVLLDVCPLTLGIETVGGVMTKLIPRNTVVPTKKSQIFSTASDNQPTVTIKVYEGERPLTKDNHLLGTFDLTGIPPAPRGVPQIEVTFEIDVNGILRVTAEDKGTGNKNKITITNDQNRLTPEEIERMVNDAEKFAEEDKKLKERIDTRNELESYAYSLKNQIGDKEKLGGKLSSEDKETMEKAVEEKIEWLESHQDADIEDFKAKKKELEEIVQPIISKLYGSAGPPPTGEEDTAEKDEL

For `C[C@@H]1OC(Nc2cccc3ccccc23)[C@H](O)[C@H](O)[C@H]1O` (stereo partly specified), the “fold change (FC)” value (NCI-H1299 [1]) was “>=2”.
`OO` [HYDROGEN PEROXIDE] gave an IC50 (NCI-H1299 [2]) of 60 µM.
In the case of `O[C@H]1[C@H](O)[C@@H](Nc2ccccc2)OC[C@H]1O`, the Activity (NCI-H1299 [1]) is reported as “inactive” and the Activity (NCI-H1299 [3]) is reported as “Active”.
With `O[C@@H]1[C@@H](O)[C@H](Nc2cccc3ccccc23)OC[C@H]1O` the “fold change (FC)” value (NCI-H1299 [4]) was 2, the “fold change (FC)” value (NCI-H1299 [1]) was “>=2” and the Activity (NCI-H1299 [5]) was “Dose-dependent effect”. For the same molecule, the Activity (NCI-H1299 [3]) was “Active”, the IC50 (NCI-H1299 [2]) was 75 µM and the Activity [6] was “Active”.
With `OC[C@H]1OC(O)C[C@@H](O)[C@@H]1O` (stereo partly specified) the viability at 500 µM (NCI-H1299 [7]) was 80%, the Activity [8] was “Dose-dependent effect” and the “fold change (FC)” value (NCI-H1299 [9]) was 1.5.
With `CC(=O)N[C@H]1C(Nc2ccc3nccnc3c2)O[C@H](CO)[C@@H](O)[C@@H]1O` (stereo partly specified) the “fold change (FC)” value (NCI-H1299 [1]) was “>=2”.
For `O[C@@H]1[C@@H](O)[C@@H](O)CO[C@H]1Nc1ccccc1`, the Activity (NCI-H1299 [3]) was “Active”.
In the case of `OC[C@H]1OC(Nc2cccc3ccccc23)[C@H](O)[C@@H](O)[C@H]1O` (stereo partly specified), the “fold change (FC)” value (NCI-H1299 [1]) is reported as “>=2”.
For `O[C@H]1[C@H](O)[C@H](Nc2ccccc2)OC[C@H]1O`, the Activity (NCI-H1299 [1]) was “inactive” and the Activity (NCI-H1299 [3]) was “Active”.
With `CC(=O)OC1OC[C@@H](OC(C)=O)[C@H](OC(C)=O)[C@H]1OC(C)=O` (stereo partly specified) the Activity (NCI-H1299 [2]) was “inactive”.
For `O[C@H]1[C@H](O)[C@@H](Nc2cccc3ccccc23)OC[C@H]1O`, the “fold change (FC)” value (NCI-H1299 [4]) was 2, the “fold change (FC)” value (NCI-H1299 [1]) was “>=2” and the Activity (NCI-H1299 [5]) was “Dose-dependent effect”. For the same molecule, the Activity (NCI-H1299 [3]) was “Active” and the IC50 (NCI-H1299 [2]) was 75 µM.
`O=C[C@H](O)[C@@H](O)[C@H](O)CO` was tested, and the Activity (NCI-H1299 [2]) was “inactive”.
For `O=c1oc2ccccc2cc1N[C@@H]1OC[C@H](O)[C@H](O)[C@H]1O`, the “fold change (FC)” value (NCI-H1299 [1]) was “>=2”.
`CC(=O)O[C@@H]1[C@@H](OC(C)=O)[C@H](OC(C)=O)CO[C@H]1Nc1cccc2ccccc12` was tested, and the IC50 (NCI-H1299 [2]) was 30 µM, the “fold change (FC)” value (NCI-H1299 [10]) was 1.5 and the Activity [8] was “Dose-dependent effect”. The Activity [11] was “Active” and the Activity [6] was “Active”.

Source: ChEMBL document CHEMBL3763011, “Carbohydrate-based inducers of cellular stress for targeting cancer cells” (Bioorg Med Chem Lett, 2016)
